Test results taken from ChEMBL document CHEMBL1124776, “Studies on hindered phenols and analogues. 2. 1,3-Benzoxathioles having SRS-A inhibiting activity” (J Med Chem, 1990).
In brackets after ≈: the same amount, converted by molar mass.

Key:
Cavia porcellus = species on record: Cavia porcellus; test: Evaluated for inhibition of the formation and release of SRS-A in isolated guinea pig ileum; format: functional
Outline: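 Guinea pig (Hartley, male) lung slices from sensitized animals were preincubated with compound for 15 min, then challenged with albumin antigen. SRS-A formed and released was bioassayed by superfusion over isolated guinea pig ileum. IC50 (μM) came from a least-squares regression of percent inhibition against dose, with 95% confidence limits by Fieller's equation.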

[1] = tested on: superoxide radical (cell-free, no organism); test: The concentration of compound required to inhibit generation of superoxide by 50 percent electrochemically
Rattus norvegicus = species on record: Rattus norvegicus; test: LPO-lowering activity was estimated by the IC50 value of compound in rat liver microsomal lipid peroxidation; format: functional
Outline: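 Rat liver microsomes were reacted with compound plus cysteine (500 μM) and ferrous sulfate (5 μM), following the ferrous sulfate/cysteine method. Lipid peroxide was measured by the thiobarbituric acid method. IC50 (μg/mL) is the concentration giving 50% inhibition of lipid peroxide formation.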

[2] = Rattus norvegicus, Liver, read-out: IC50

Molecule	IC50 (Cavia porcellus)	IC50 (Rattus norvegicus; [2])	IC50 (Rattus norvegicus)	Q1/2 [1]
Cc1c(C)c2c(c(C)c1O)SC(C)O2 (stereo unspecified)	2.1 µM	< 0.1 µg/mL	–	1.6 mM
VITAMIN E [listing 1 of 2 here]	–	–	–	4.4 mM
Cc1c(C)c2c(c(C)c1O)CCC(C)(C)O2 [APC-100]	–	< 0.1 µg/mL	–	2.4 mM
Cc1cc(C(C)(C)C)c(O)c(C(C)(C)C)c1 [BUTYLATED HYDROXYTOLUENE]	–	–	–	0.45 mM
Oc1ccc2c(c1)SCO2	> 64.8 µM	> 1 µg/mL	–	6.2 mM
Cc1c(C)c2c(c(C)c1O)SC(CCCO)O2 (stereo unspecified)	1.5 µM	0.1 µg/mL (≈ 0.393 µM)	–	2.2 mM
Cc1c(C)c2c(c(C)c1O)CCC(C)(C(=O)O)O2 (stereo unspecified) [TROLOX]	–	> 1 µg/mL	–	1.9 mM
CCCCC1Oc2c(C)c(C)c(O)c(C)c2S1 (stereo unspecified)	11.9 µM	< 0.1 µg/mL	–	1.6 mM
Cc1c(C)c2c(c(C)c1O)CCC(C)(CO)O2 (stereo unspecified)	–	0.3 µg/mL (≈ 1.27 µM)	–	2 mM
CCC1Oc2c(C)c(C)c(O)c(C)c2S1 (stereo unspecified)	4.5 µM	< 0.1 µg/mL	–	1.3 mM
Cc1c(C)c2c(c(C)c1O)SCO2	2.4 µM	< 0.1 µg/mL	–	1.3 mM

Further lines, with some results ahead:

IC50 (Cavia porcellus)	IC50 (Rattus norvegicus; [2])	IC50 (Rattus norvegicus)	Molecule	Q1/2 [1]
> 37.2 µM	> 1 µg/mL	–	Cc1c(C)c2c(c(C)c1O)SC(CCC(=O)O)O2 (stereo unspecified)	1.8 mM
11.2 µM	0.1 µg/mL (≈ 0.446 µM)	–	CC1Oc2cc(C(C)(C)C)c(O)cc2S1 (stereo unspecified)	–
> 33.9 µM	< 0.1 µg/mL	–	CCCCCCCC1Oc2c(C)c(C)c(O)c(C)c2S1 (stereo unspecified)	1.4 mM
3.1 µM	0.3 µg/mL (≈ 1.12 µM)	–	Cc1c(C)c2c(c(C)c1O)SC(CCC(N)=O)O2 (stereo unspecified)	2.3 mM
136 µM	–	–	NC1=NN(c2cccc(C(F)(F)F)c2)CC1 [BW-755C]	–
> 35.6 µM	0.1 µg/mL (≈ 0.357 µM)	–	CCCCCCC1Oc2c(C)c(C)c(O)c(C)c2S1 (stereo unspecified)	1.6 mM
–	–	> 1 µg/mL	VITAMIN E [listing 2 of 2 here]	–
–	> 1 µg/mL	–	CCCCCCCCCCCCCCCCCCCC1Oc2c(C)c(C)c(O)c(C)c2S1 (stereo unspecified)	1.8 mM
3.8 µM	< 0.1 µg/mL	–	CCCC1Oc2c(C)c(C)c(O)c(C)c2S1 (stereo unspecified)	1.4 mM
6.6 µM	< 0.1 µg/mL	–	Cc1c(C)c2c(c(C)c1O)SC(c1ccccc1)O2 (stereo unspecified)	2.4 mM
147 µM	–	–	CC(C)(C)c1cc(/C=C2\CCOC2=O)cc(C(C)(C)C)c1O	–
